Test results: ChEMBL document CHEMBL2177095, “Discovery of selective and potent inhibitors of gram-positive bacterial thymidylate kinase (TMK)” (J Med Chem, 2012)
Values after ≈ are worked out from the molar mass of the structure shown.

Key:
[1] = Inhibition of Staphylococcus aureus thymidylate kinase assessed as effect on conversion of dTDP to dTMP by luciferin/luciferase reporter gene based assay
[2] = Inhibition of Streptococcus pneumoniae thymidylate kinase assessed as effect on conversion of dTDP to dTMP by luciferin/luciferase reporter gene based assay
[3] = tested on: Candida albicans; assay: Toxicity against Candida albicans; format: organism-based
[4] = Toxicity against human A549 cells; format: cell-based; conditions: read-out: MIC
[5] = tested on: Staphylococcus aureus; assay: Antimicrobial activity against methicillin and quinolone-resistant Staphylococcus aureus by broth microdilution method; format: functional
Procedure, shortened: (§1)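 MICs were determined against bacterial strains from the AstraZeneca collection. For S. aureus, MSQS means methicillin- and quinolone-sensitive, and MRQR means methicillin- and quinolone-resistant.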

[6] = biological target: T1, Thymidylate kinase (Homo sapiens, UniProt P23919); assay: Inhibition of human thymidylate kinase assessed as effect on ATP production by Escherichia coli DdlA and Malachite green reagent based assay
T1 sequence (P23919 whole entry): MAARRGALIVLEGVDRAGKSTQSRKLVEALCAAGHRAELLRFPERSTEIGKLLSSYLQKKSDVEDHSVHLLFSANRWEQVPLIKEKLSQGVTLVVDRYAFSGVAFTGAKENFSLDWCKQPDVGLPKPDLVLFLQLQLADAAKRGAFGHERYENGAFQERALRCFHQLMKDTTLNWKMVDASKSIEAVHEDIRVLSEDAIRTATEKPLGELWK

[7] = tested on: Staphylococcus aureus; assay: Antimicrobial activity against methicillin and quinolone-sensitive Staphylococcus aureus by broth microdilution method; format: functional; procedure, shortened: as §1
[8] = tested on: Streptococcus pneumoniae; assay: Antimicrobial activity against Streptococcus pneumoniae by broth microdilution method; format: functional
Procedure, shortened: (§2)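 Test organisms were strains from the AstraZeneca collection.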

[9] = Partition coefficient, log D of the compound at pH 7.4 by shake flask method; conditions: octanol/water
[10] = Toxicity in Staphylococcus aureus infected mouse thigh infection model assessed as incidence of adverse events; format: organism-based, Thigh muscle; conditions: in vivo
[11] = tested on: Staphylococcus aureus; assay: Antimicrobial activity against Staphylococcus aureus infected in mouse thigh infection model assessed as compound dose causing microbial infection stasis administered as single dose; format: functional, Thigh muscle
[12] = tested on: Enterococcus faecalis; assay: Antimicrobial activity against vancomycin-resistant Enterococcus faecalis by broth microdilution method; format: functional; procedure, shortened: as §1
[13] = tested on: Enterococcus faecium; assay: Antimicrobial activity against linezolid-resistant Enterococcus faecium by broth microdilution method; format: functional; procedure, shortened: as §1
[14] = tested on: Staphylococcus epidermidis; assay: Antimicrobial activity against Staphylococcus epidermidis by broth microdilution method; format: functional; procedure, shortened: as §2
[15] = tested on: Streptococcus pyogenes; assay: Antimicrobial activity against Streptococcus pyogenes by broth microdilution method; format: functional; procedure, shortened: as §2

| Structure (SMILES) | IC50 [1] [nM] | IC50 [2] [nM] | MIC [3] [µg/mL] | MCC [4] [µg/mL] | MIC [5] [µg/mL] | IC50 [6] [nM] | MIC [7] [µg/mL] | MIC [8] [µg/mL] | logD [9] | NOAEL [10] [mg/kg/day] | Activity [11] [mg/kg] | MIC [12] [µg/mL] | MIC [13] [µg/mL] | MIC [14] [µg/mL] | MIC [15] [µg/mL] |
| --- | --- | --- | --- | --- | --- | --- | --- | --- | --- | --- | --- | --- | --- | --- | --- |
| Cc1ccc(Oc2cccc(CN3CCC[C@H](n4cc(C)c(=O)[nH]c4=O)C3)c2)cc1Cl | 1900 | 1000 |  |  |  |  |  |  |  |  |  |  |  |  |  |
| Cc1cn([C@H]2CCCN([C@H](C)c3ccc(C(=O)O)c(Oc4cccc(Cl)c4)c3)C2)c(=O)[nH]c1=O | 2.5 | 0.3 | > 64 | > 64 | 8 (≈ 16.5 µM) | 150000 | 4 (≈ 8.27 µM) | 0.1 (≈ 0.207 µM) | -0.26 |  |  |  |  |  |  |
| Cc1cn([C@H]2CCCN([C@@H](C)c3ccc(C(=O)O)c(Oc4cccc(Cl)c4)c3)C2)c(=O)[nH]c1=O | 29.3 | 1 |  |  | 8 (≈ 16.5 µM) |  | 8 (≈ 16.5 µM) | 0.25 (≈ 0.517 µM) | -0.3 |  |  |  |  |  |  |
| CC[C@@H](c1ccc(C(=O)O)c(Oc2cccc(Cl)c2)c1)N1CCC[C@H](n2cc(C)c(=O)[nH]c2=O)C1 | 18.3 | 3 |  |  | 4 (≈ 8.03 µM) |  | 2 (≈ 4.02 µM) | 0.25 (≈ 0.502 µM) | 0.2 |  |  |  |  |  |  |
| CCC[C@H](c1ccc(C(=O)O)c(Oc2cccc(Cl)c2)c1)N1CCC[C@H](n2cc(C)c(=O)[nH]c2=O)C1 | 8.3 | 0.3 | > 64 | > 64 | 1 (≈ 1.95 µM) | 150000 | 1 (≈ 1.95 µM) | 0.05 (≈ 0.0977 µM) |  |  |  |  |  |  |  |
| CCC[C@@H](c1ccc(C(=O)O)c(Oc2cccc(Cl)c2)c1)N1CCC[C@H](n2cc(C)c(=O)[nH]c2=O)C1 | 18 | 0.6 |  |  | 4 (≈ 7.81 µM) |  | 4 (≈ 7.81 µM) | 0.1 (≈ 0.195 µM) |  |  |  |  |  |  |  |
| Cc1cn([C@H]2CCCN([C@H](CC(C)C)c3ccc(C(=O)O)c(Oc4cccc(Cl)c4)c3)C2)c(=O)[nH]c1=O |  | < 0.2 |  |  | 1 (≈ 1.9 µM) |  | 1 (≈ 1.9 µM) | 0.03 (≈ 0.057 µM) | 0.9 |  |  |  |  |  |  |
| Cc1cn([C@H]2CCCN([C@@H](CC(C)C)c3ccc(C(=O)O)c(Oc4cccc(Cl)c4)c3)C2)c(=O)[nH]c1=O | 13.5 | 0.6 |  |  | 2 (≈ 3.8 µM) |  | 2 (≈ 3.8 µM) | 0.05 (≈ 0.0951 µM) | 0.9 |  |  |  |  |  |  |
| Cc1cn([C@H]2CCCN([C@H](CC(C)(C)C)c3ccc(C(=O)O)c(Oc4cccc(Br)c4)c3)C2)c(=O)[nH]c1=O | 0.8 | 0.2 | > 64 | > 64 | 0.25 (≈ 0.428 µM) | 62000 | 0.25 (≈ 0.428 µM) | 0.02 (≈ 0.0342 µM) | 1.1 | 800 | 150 | 1 (≈ 1.71 µM) | 0.25 (≈ 0.428 µM) | 2 (≈ 3.42 µM) | 0.08 (≈ 0.137 µM) |
| Cc1cn([C@H]2CCCN([C@@H](CC(C)(C)C)c3ccc(C(=O)O)c(Oc4cccc(Br)c4)c3)C2)c(=O)[nH]c1=O | 2.8 | 0.6 |  |  | 1 (≈ 1.71 µM) |  | 2 (≈ 3.42 µM) | 0.03 (≈ 0.0513 µM) | 1.2 |  |  |  |  |  |  |
| CCC(C)(C)C[C@H](c1ccc(C(=O)O)c(Oc2cccc(Cl)c2)c1)N1CCC[C@H](n2cc(C)c(=O)[nH]c2=O)C1 | 1 | 0.3 | > 64 | > 64 | 0.1 (≈ 0.18 µM) | 43400 | 0.25 (≈ 0.451 µM) | 0.05 (≈ 0.0902 µM) | 1.4 |  |  |  |  |  |  |
| CCC(CC)C[C@H](c1ccc(C(=O)O)c(Oc2cccc(Cl)c2)c1)N1CCC[C@H](n2cc(C)c(=O)[nH]c2=O)C1 | < 3 | 0.1 |  |  | 0.1 (≈ 0.18 µM) |  | 0.25 (≈ 0.451 µM) | 0.02 (≈ 0.0361 µM) | 1.7 |  |  |  |  |  |  |
| CCCCC[C@H](c1ccc(C(=O)O)c(Oc2cccc(Br)c2)c1)N1CCC[C@H](n2cc(C)c(=O)[nH]c2=O)C1 | 0.5 | < 0.1 | > 64 | > 64 | 0.1 (≈ 0.171 µM) | 32000 | 0.25 (≈ 0.428 µM) | 0.01 (≈ 0.0171 µM) | 1.1 |  |  | 0.06 (≈ 0.103 µM) | 0.25 (≈ 0.428 µM) | 0.5 (≈ 0.855 µM) | 0.04 (≈ 0.0684 µM) |
| CCC(C)(CC)C[C@H](c1ccc(C(=O)O)c(Oc2cccc(Br)c2)c1)N1CCC[C@H](n2cc(C)c(=O)[nH]c2=O)C1 | 1.3 | 0.3 |  |  | 0.03 (≈ 0.049 µM) |  | 0.1 (≈ 0.163 µM) | 0.03 (≈ 0.049 µM) | 2 |  |  |  |  |  |  |
| CCCC(C)(C)C[C@H](c1ccc(C(=O)O)c(Oc2cccc(Cl)c2)c1)N1CCC[C@H](n2cc(C)c(=O)[nH]c2=O)C1 | 0.7 | 0.3 |  |  | 0.06 (≈ 0.106 µM) |  | 0.25 (≈ 0.44 µM) | 0.06 (≈ 0.106 µM) | 2 |  |  |  |  |  |  |
| Cc1cn([C@H]2CCCN([C@H](CC3CCCCC3)c3ccc(C(=O)O)c(Oc4cccc(Cl)c4)c3)C2)c(=O)[nH]c1=O | 0.7 | < 0.1 |  |  | 0.1 (≈ 0.177 µM) |  | 0.25 (≈ 0.442 µM) | 0.01 (≈ 0.0177 µM) |  |  |  |  |  |  |  |
| Cc1cn([C@H]2CCCN([C@H](CC3CCOCC3)c3ccc(C(=O)O)c(Oc4cccc(Cl)c4)c3)C2)c(=O)[nH]c1=O | 1.6 | < 0.1 |  |  | 8 (≈ 14.1 µM) |  | 16 (≈ 28.2 µM) | 0.1 (≈ 0.176 µM) | -0.25 |  |  |  |  |  |  |
| Cc1cn([C@H]2CCCN([C@H](CC34CC5CC(CC(C5)C3)C4)c3ccc(C(=O)O)c(Oc4cccc(Br)c4)c3)C2)c(=O)[nH]c1=O | 1.1 | 0.1 |  |  | 0.1 (≈ 0.151 µM) |  | 0.25 (≈ 0.377 µM) | 0.03 (≈ 0.0453 µM) | 2.5 |  |  |  |  |  |  |
| Cc1cccc(Oc2cccc(CN3CCC[C@H](n4cc(C)c(=O)[nH]c4=O)C3)c2)c1 | 2700 | 300 |  |  |  |  |  |  |  |  |  |  |  |  |  |
